Experimental data: ChEMBL document CHEMBL1131877, “Structure-activity relationship of short-chain sphingoid bases as inhibitors of sphingosine kinase” (Bioorg Med Chem Lett, 1999)

System: HEK293
Test: Inhibitory activity against sphingosine kinase expressed in HEK293 cells at 10 uM
Type: cell-based
Conditions: Homo sapiens
Method in brief: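 Sphingosine kinase from cytosolic fractions of HEK 293 cells transfected to overexpress the enzyme (0.125 μg). Substrate D-erythro-sphingosine 10 μM in Triton X-100 (0.25% final), with [³²P]ATP (10 μCi, 1 mM) and MgCl₂ 10 mM. Analogues tested at 10 μM. After 10 min at 37 °C, sphingosine-1-phosphate formation measured. Activity given as % of vehicle-only control; means ± S.D.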

| SMILES | inhibition [%] |
| --- | --- |
| N[C@@H](CO)[C@H](O)/C=C/c1ccccc1 | 77 |
| N[C@@H](CO)[C@H](O)CCc1ccccc1 | 59 |
| CCCCCCCC(F)/C=C/[C@@H](N)CO (stereo partly drawn) | 80 |
| N[C@@H](CO)[C@@H](O)/C=C/c1ccccc1 | 79 |
| CCCCCCC/C=C/[C@H](O)[C@@H](N)CO | 70 |
| N[C@@H](CO)[C@@H](F)CCc1ccccc1 | 62 |
| CCCCCCC/C=C/[C@H](F)[C@@H](N)CO | 82 |
| CCCCCCCCC[C@@H](O)[C@@H](N)CO | 48 |
| CCCCCCCCC[C@H](O)[C@@H](N)CO | 50 |
| CCCCCCC/C=C/[C@@H](O)[C@@H](N)CO | 69 |
| CCCCCCCCCCCCC/C=C/[C@@H](O)[C@H](CO)N(C)C | 47 |
| N[C@@H](CO)[C@@H](O)CCc1ccccc1 | 72 |
| CCCCCCCCC[C@H](F)[C@@H](N)CO | 68 |
